# Measurements reported in ChEMBL document CHEMBL2346548, “Design, synthesis, and structure-activity relationship studies of tryptanthrins as antitubercular agents” (J Nat Prod, 2013).
# What was measured:
# [1] = system: Salmonella typhimurium; assay: Mutagenicity in Salmonella typhimurium TA98 assessed as mean revertant colonies at 0.25 to 240 ug/well in presence of rat liver S9 fraction; type: toxicity, organism-based; details: salmonella enterica subsp. enterica serovar typhimurium
# Summary of the method: (§1)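 MicroAmes: strains preincubated with or without Aroclor-induced rat liver S9, duplicate wells, six concentrations 0.25–250 μg equivalents/well; DMSO vehicle, 4-nitroquinoline-N-oxide (−S9) and 2-aminoanthracene (+S9) positive controls; revertant colonies counted; cytotoxicity noted as reduced revertants or background lawn; precipitation recorded.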
# [2] = Permeability across apical to basolateral side in human Caco2 cells incubated for 1 hr at 37 degC by HPLC-MS/MS method; type: ADME, cell-based; details: Caco-2
# Summary of the method: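 TC7 (Caco-2 subclone) monolayer; 10 μM compound in 1% DMSO in HBSS-MES pH 6.5 on apical donor side, basolateral receiver pH 7.4; shaken 1 h at 37 °C; receiver sampled, HPLC-MS/MS; duplicate means.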
# [3] = AUC (0 to infinity) in C57BL/6 mouse at 40 mg/kg, po formulated in 20% DMSODMSO, 20% PEG400, 60% (30% HP-beta-CD in water); type: ADME, organism-based; parameters: dose 40 mg/kg, route oral, time infinity; details: plasma
# [4] = system: Mycobacterium tuberculosis; assay: Antitubercular activity against Mycobacterium tuberculosis Erdman ATCC 35801 infected in C57BL/6 mouse assessed as viable bacterial load in lung at 200 mg/kg twice daily through gavage 5 days per week for 4 weeks starting on 10th day post-infection (reference value: 6.49 +/- 0.10 log10CFU/lung); type: functional
# [5] = Solubility in simulated intestinal fluid at pH 7.6 by HPLC method; type: physicochemical
# Summary of the method: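 Simulated intestinal fluid medium; each analogue 200 μM final in 2% DMSO, shaken 24 h at room temperature, then HPLC with photodiode array read at 230 nm; duplicate, means given.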
# [6] = AUC (0 to infinity) in Sprague-Dawley rat at 5 mg/kg, iv; type: ADME, organism-based; parameters: time infinity, dose 5 mg/kg, route intravenous; details: plasma
# [7] = Volume of distribution in Sprague-Dawley rat at 5 mg/kg, iv; type: ADME, organism-based; parameters: dose 5 mg/kg, route intravenous; details: in vivo
# Summary of the method: (§2)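 Male Sprague-Dawley rats (n = 3), single 5 mg/kg iv dose as solution in PEG300/DMSO 50:50; plasma sampled 0.083–24 h, LC-MS bioanalysis; noncompartmental analysis, means.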
# [8] = system: Vero; assay: Cytotoxicity against african green monkey Vero cells; type: cell-based, Chlorocebus sabaeus; details: Chlorocebus sabaeus, Vero; read-out: IC50
# [9] = system: Mycobacterium tuberculosis; assay: Antitubercular activity against Mycobacterium tuberculosis Erdman ATCC 35801 infected in C57BL/6 mouse assessed as viable bacterial load in spleen at 200 mg/kg/day through gavage 5 days per week for 4 weeks starting on 10th day post-infection (reference value: 4.79 +/- 0.21 log10CFU/spleen); type: functional
# [10] = Clearance in Sprague-Dawley rat at 5 mg/kg, iv; type: ADME, organism-based; parameters: dose 5 mg/kg, route intravenous; details: in vivo; summary of the method: as §2
# [11] = system: Mycobacterium tuberculosis; assay: Antitubercular activity against Mycobacterium tuberculosis Erdman ATCC 35801 infected in C57BL/6 mouse assessed as viable bacterial load in spleen at 200 mg/kg twice daily through gavage 5 days per week for 4 weeks starting on 10th day post-infection (reference value: 4.79 +/- 0.21 log10CFU/spleen); type: functional
# [12] = Tmax in Sprague-Dawley rat at 20 mg/kg, po; type: ADME, organism-based; parameters: dose 20 mg/kg, route oral; details: in vivo
# [13] = target: CYP2C9 (Homo sapiens, UniProt P11712); assay: Inhibition of human recombinant CYP2C9 at 10 uM incubated for 80 mins at 37 degC using 7-methoxy-4-trifluoromethylcoumarin substrate; type: ADME; details: recombinant CYP2C9, probe 7-methoxy-4-trifluoromethylcoumarin
# CYP2C9, sequence (P11712 whole entry): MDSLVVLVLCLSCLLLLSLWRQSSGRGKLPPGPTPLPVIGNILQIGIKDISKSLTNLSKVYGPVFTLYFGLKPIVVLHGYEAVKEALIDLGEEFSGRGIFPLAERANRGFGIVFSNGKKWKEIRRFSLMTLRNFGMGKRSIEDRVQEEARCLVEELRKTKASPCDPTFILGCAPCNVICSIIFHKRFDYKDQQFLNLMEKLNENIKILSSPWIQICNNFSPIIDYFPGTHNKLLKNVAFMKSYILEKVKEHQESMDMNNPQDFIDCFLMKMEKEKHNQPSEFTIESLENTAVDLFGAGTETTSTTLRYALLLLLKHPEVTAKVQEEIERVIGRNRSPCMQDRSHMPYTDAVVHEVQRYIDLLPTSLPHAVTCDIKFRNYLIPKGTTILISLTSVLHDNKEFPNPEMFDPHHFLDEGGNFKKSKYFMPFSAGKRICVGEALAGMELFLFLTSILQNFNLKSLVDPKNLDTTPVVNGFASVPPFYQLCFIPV
# [14] = AUC (0 to infinity) in Sprague-Dawley rat at 20 mg/kg, po; type: ADME, organism-based; parameters: time infinity, dose 20 mg/kg, route oral; details: plasma
# [15] = system: Salmonella typhimurium; assay: Toxicity in Salmonella typhimurium TA100 assessed as compound level per well causing cytotoxicity at 0.25 to 240 ug/well in presence of rat liver S9 fraction; type: organism-based; details: salmonella enterica subsp. enterica serovar typhimurium; summary of the method: as §1
# [16] = Protein binding in human plasma at 10 uM incubated for 8 hrs at 37 degC by equilibrium dialysis method; type: ADME, cell-free; details: read-out: PPB (converted)
# Summary of the method: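 Equilibrium dialysis: 10 μM compound in 1% DMSO in human plasma vs 0.05 M phosphate buffer pH 7.5 across 12–14 K cutoff membrane, at least 8 h at 37 °C; HPLC-photodiode detection at 230 nm; duplicate means.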
# [17] = Solubility in simulated gastric fluid at pH 1.5 by HPLC method; type: physicochemical
# Summary of the method: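 Compound at 200 μM final in 2% DMSO in simulated gastric fluid, shaken 24 h at room temperature; HPLC-photodiode array detection at 230 nm; duplicate means.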
# [18] = Half life in Sprague-Dawley rat at 20 mg/kg, po; type: ADME, organism-based; parameters: dose 20 mg/kg, route oral; details: in vivo
# [19] = target: CYP3A4 (Homo sapiens, UniProt P08684); assay: Inhibition of human recombinant CYP3A4 at 10 uM incubated for 30 mins at 37 degC using 7-benzyloxy-4-(trifluoromethyl)coumarin substrate; type: ADME; details: recombinant CYP3A4, probe 7-benzyloxy-4-(trifluoromethyl)coumarin
# CYP3A4, sequence (P08684 whole entry): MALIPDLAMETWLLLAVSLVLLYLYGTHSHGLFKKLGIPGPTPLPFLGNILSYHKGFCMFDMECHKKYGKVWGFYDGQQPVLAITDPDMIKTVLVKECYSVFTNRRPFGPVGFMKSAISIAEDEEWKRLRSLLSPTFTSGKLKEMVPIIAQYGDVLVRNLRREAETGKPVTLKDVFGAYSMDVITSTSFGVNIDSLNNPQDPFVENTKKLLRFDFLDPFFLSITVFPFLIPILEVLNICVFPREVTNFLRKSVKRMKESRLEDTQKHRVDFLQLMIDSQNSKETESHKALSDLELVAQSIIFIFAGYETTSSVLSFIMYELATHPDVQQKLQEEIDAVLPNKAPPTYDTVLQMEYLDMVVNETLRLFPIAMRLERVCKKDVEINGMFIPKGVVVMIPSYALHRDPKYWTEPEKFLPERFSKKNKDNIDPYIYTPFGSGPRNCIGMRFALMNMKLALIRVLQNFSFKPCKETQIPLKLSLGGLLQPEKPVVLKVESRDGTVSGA
# [20] = Oral bioavailability in Sprague-Dawley rat at 20 mg/kg; type: ADME, organism-based; details: in vivo
# [21] = Metabolic stability in human liver microsomes assessed as parent compound remaining at 1 uM incubated for 1 hr by HPLC-MS/MS method; type: ADME, Microsome; details: read-out: Stability
# Summary of the method: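 Pooled mixed-gender human liver microsomes (0.3 mg/mL protein), 1 μM compound with NADP-regenerating system in phosphate buffer pH 7.4, 1 h at 37 °C; parent measured at start and end by HPLC-MS/MS; duplicate means.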
# [22] = Permeability across basolateral to apical side in human Caco2 cells incubated for 1 hr at 37 degC by HPLC-MS/MS method; type: ADME, cell-based; details: Caco-2
# [23] = system: Salmonella typhimurium; assay: Mutagenicity in Salmonella typhimurium TA100 assessed as mean revertant colonies at 0.25 to 240 ug/well in absence of rat liver S9 fraction; type: toxicity, organism-based; details: salmonella enterica subsp. enterica serovar typhimurium; summary of the method: as §1
# [24] = Tmax in C57BL/6 mouse at 40 mg/kg, po formulated in 0.1% SLS; type: ADME, organism-based; parameters: dose 40 mg/kg, route oral; details: in vivo
# Summary of the method: (§3)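 Female C57BL/6 mice, single 40 mg/kg oral gavage; three mice per time point; plasma at 30 min to 24 h, LC-MS; noncompartmental parameters reported as means.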
# [25] = system: Mycobacterium tuberculosis; assay: Antitubercular activity against non-replicating Mycobacterium tuberculosis H37Rv incubated for 10 days by LORA method; type: functional; details: 240 h
# Summary of the method: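 H37Rv carrying pFCA-luxAB was adapted to low oxygen by gradual self-depletion in a sealed, slowly stirred flask. It was then exposed to compounds for 10 days under anaerobic conditions. Cultures recovered for 28 h in ambient oxygen before n-decanal substrate was added and luminescence read. MIC was the lowest concentration giving a 90% reduction in luminescence versus untreated controls.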
# [26] = Tmax in C57BL/6 mouse at 40 mg/kg, po formulated in 20% DMSODMSO, 20% PEG400, 60% (30% HP-beta-CD in water); type: ADME, organism-based; parameters: dose 40 mg/kg, route oral; details: in vivo; summary of the method: as §3
# [27] = system: Salmonella typhimurium; assay: Toxicity in Salmonella typhimurium TA100 assessed as compound level per well causing cytotoxicity at 0.25 to 240 ug/well in absence of rat liver S9 fraction; type: organism-based; details: salmonella enterica subsp. enterica serovar typhimurium; summary of the method: as §1
# [28] = system: Mycobacterium tuberculosis; assay: Antitubercular activity against Mycobacterium tuberculosis Erdman ATCC 35801 infected in C57BL/6 mouse assessed as viable bacterial load in lung at 200 mg/kg/day through gavage 5 days per week for 4 weeks starting on 10th day post-infection (reference value: 6.49 +/- 0.10 log10CFU/lung); type: functional
compound,measurement,setting,value
O=C1C2=Nc3ccccc3CN2c2ccc(Cl)cc21,Activity,[1],Non-toxic
same,Papp A→B at 1 h,[2],60.8 ×10⁻⁶ cm/s
same,AUC(0-inf),[3],968 ng·h/mL
same,log10cfu,[4],6.64
same,solubility,[5],19.3 µM
same,AUC(0-inf),[6],930 ng·h/mL
same,Vd,[7],11.7 L/kg
same,IC50,[8],40 µg/mL
same,log10cfu,[9],4.85
same,clearance,[10],92.8 mL/min/kg
same,log10cfu,[11],4.89
same,Tmax,[12],2 h
same,"inhibition at 80 min, 10 µM",[13],27%
same,AUC(0-inf),[14],300 ng·h/mL
same,Activity,[15],>= 2.5 ug
same,"fraction unbound at 8 h, 10 µM",[16],0.013
same,solubility,[17],79.2 µM
same,half-life,[18],3.33 h
same,"inhibition at 0.5 h, 10 µM",[19],1%
same,bioavailability,[20],8%
same,"remaining at 1 h, 1 µM",[21],53%
same,Papp B→A at 1 h,[22],20.8 ×10⁻⁶ cm/s
same,Activity,[23],Non-toxic
same,Tmax,[24],1 h
same,MIC90,[25],24 µg/mL
same,Tmax,[26],1.5 h
same,Activity,[27],>= 2.5 ug
same,log10cfu,[28],6.58
